Target: T1, Putative citrate synthase 2 (Mycobacterium tuberculosis, UniProt P9WPD3)
T1 sequence (P9WPD3 whole entry): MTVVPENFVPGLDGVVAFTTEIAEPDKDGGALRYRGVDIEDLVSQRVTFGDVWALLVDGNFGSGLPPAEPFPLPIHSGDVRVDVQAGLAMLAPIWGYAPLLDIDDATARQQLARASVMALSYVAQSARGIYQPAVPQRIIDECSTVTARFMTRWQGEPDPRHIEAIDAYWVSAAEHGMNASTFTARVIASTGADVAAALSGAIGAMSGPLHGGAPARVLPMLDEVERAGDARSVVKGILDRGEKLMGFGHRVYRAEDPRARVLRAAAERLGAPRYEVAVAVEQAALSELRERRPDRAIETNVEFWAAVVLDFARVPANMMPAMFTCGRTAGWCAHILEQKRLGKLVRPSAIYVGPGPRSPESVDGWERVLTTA
Experiment: Inhibition of Mycobacterium tuberculosis CitA expressed in Escherichia coli cell by UV spectrophotometric based analysis
Outline: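 Michael acceptor compounds were added directly to the DTNB/OAA/AcCoA reaction with 10 nM CitA in 50 mM Tris pH 8.0 at 25 °C, read at 412 nm. The screen used 20 μM compound. Dose–response data were fitted to the Hill equation for apparent IC50. A control measured how fast the compounds react with reaction components.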

| Compound | IC50 |
| --- | --- |
| C=C1CC2(OC1=O)C(=O)Nc1ccc(I)cc12 (configuration not stated) | 6.6 µM |
| C=C1C(=O)OC2(C(=O)Nc3ccccc32)C1c1ccccc1 (configuration not stated) | 10.9 µM |

From ChEMBL document CHEMBL5257161, “Mycobacterium tuberculosis CitA activity is modulated by cysteine oxidation and pyruvate binding” (RSC Med Chem, 2023)
